Calls of active or inactive are those of the source. No cut-off for these calls is given here.

The values below come from ChEMBL document CHEMBL5380787, “Optimized M24B Aminopeptidase Inhibitors for CARD8 Inflammasome Activation” (J Med Chem, 2023).

Data set [1] concerns MV4-11. Kind of data set: Induction of cell death in CASP1 knockout human MV4-11 cells assessed as increase in PI uptake at 6.25 uM incubated for 6 hrs by PI staining based fluorescence analysis. The format is functional. The method, boiled down:
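PI flux assay. 2 × 10^4 MV4;11 (WT, CARD8−/− or CASP1−/−) or OCI-AML2 cells in RPMI were given compound at 6.25 μM plus PI at 10 μM final. Fluorescence (Ex/Em 535/617 nm) was read every 5 min at 37 °C for 6 h, baseline-corrected to DMSO and normalized to the maximum response. n = 3.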

The test system of data set [2] is OCI-AML2. Kind of data set: Induction of cell death in human OCI-AML2 cells assessed as reduction in cell viability incubated for 24 hrs by celltiter-glo assay. The format is functional, cell-based. In outline:
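OCI-AML2 cells, WT or CARD8−/−, were grown in RPMI 1640 with 10% FBS and plated at 2000 cells/well. Compound was added over a range of concentrations for 24 h, and viability was then read by CellTiter-Glo luminescence. Means ± SEM, n = 3.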
Background: Cellular ATP, detected with luciferase, serves as a proxy for viable cell number.

In data set [3] the test system is MV4-11. In words: Induction of pyroptosis in human MV4-11 cells assessed as LDH release at 20 uM incubated for 24 hrs. The format is functional, cell-based. In outline:
(§1)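 Cells (MV4;11, OCI-AML2 or THP-1; WT or the knockout named) plated at 5 × 10^5 cells/well and exposed to 20 μM compound for 24 h. LDH in the supernatant was measured relative to a Triton X-100 lysis control. For immunoblots, cells were washed in PBS, sonicated, protein-normalized, run on SDS-PAGE and probed for GSDMD cleavage. n = 3.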
(In general: Release of lactate dehydrogenase indicates damage to the cell membrane.)

Data set [4] deals with MV4-11. Kind of data set: Induction of pyroptosis in CARD8 knockout human MV4-11 cells assessed as LDH release at 20 uM incubated for 24 hrs. The format is functional, cell-based. The method, boiled down:
as §1

The test system of data set [5] is OCI-AML2. In words: Induction of pyroptosis in human OCI-AML2 cells assessed as GSDMD cleavage at 20 uM incubated for 24 hrs by immunoblot analysis. The format is functional, cell-based. The method, boiled down:
as §1
Background: In western blotting, separated proteins are transferred to a membrane and probed.

In data set [6] the test system is T-cell. In words: Induction of pyroptosis in human T cells expressing CARD8 assessed as GSDMD cleavage at 20 uM incubated for 24 hrs by immunoblot analysis. The format is functional, cell-based. The method, boiled down: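 Resting human primary T cells (>90% purity) were thawed and cultured in RPMI-1640 with 10% FBS and 30 U/mL IL-2. They were exposed to 20 μM compound for 24 h, lysed, and immunoblotted for GSDMD cleavage.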

The test system of data set [7] is BMDM. Kind of data set: Induction of pyroptosis in C57BL/6J mouse BMDM cells expressing NLRP1A and NLRP1B allele 2 assessed as LDH release at 20 uM incubated for 24 hrs. The format is functional, cell-based. In outline: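 Bone marrow cells from femurs and tibias of 7–12-week-old C57BL/6J mice were RBC-lysed and differentiated for 6 days at 37 °C in DMEM with 10% FBS and 15–20% L-cell medium, then replated. Cells were exposed to 20 μM compound for 24 h. Read-outs were LDH release against a lysis control and GSDMD immunoblot.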

In data set [8] the test system is THP-1. Kind of data set: Induction of pyroptosis in DPP8/9 knockout human THP-1 cells assessed as LDH release at 20 uM incubated for 24 hrs. The format is functional, cell-based. In outline:
as §1

Data set [9] has as its system THP-1. Kind of data set: Induction of pyroptosis in PEPD knockout human THP-1 cells assessed as LDH release at 20 uM incubated for 24 hrs. The format is functional, cell-based. The method, boiled down: as §1
Data set [10] relates to HEK-293T. Kind of data set: Induction of pyroptosis in human HEK293T cells expressing CASP1 and GSDMD cotransfected with dTAG-CARD8ZUC and CARD8 FIIND S297A assessed as destabilization of DPP9-CARD8 ternary complex by measuring GSDMD clevage at 20 uM incubated for 6 hrs in presence of dTAG13 by immunoblot analysis. The format is functional, cell-based.
In data set [11] the test system is THP-1. In words: Induction of pyroptosis in CARD8 knockout human THP-1 cells harboring dox-inducible […] E274R mutant assessed as cell death by measuring LDH release at 20 uM pretreated with doxycycline for 16 hrs followed by compound addition and measured after 6 hrs. The format is functional, cell-based. The method, boiled down:
(§2)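 CARD8−/− THP-1 cells carrying a doxycycline-inducible CARD8 E274R mutant were exposed or not to DOX at 100 ng/mL for 16 h. Compound was then added at 20 μM for 6 h, followed by LDH release and immunoblot analysis.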

The test system of data set [12] is THP-1. Kind of data set: Induction of pyroptosis in CARD8 knockout human THP-1 cells harboring dox-inducible […] E274R mutant assessed as GSDMD cleavage at 20 uM pretreated with doxycycline for 16 hrs followed by compound addition and measured after 6 hrs by immunoblot analysis. The format is functional, cell-based. The method, boiled down: as §2
The subject of data set [13] is OCI-AML2. Kind of data set: Cytotoxicity against human OCI-AML2 cells assessed as reduction in cell viability at 1 uM incubated for 24 hrs by celltiter-glo assay relative to control. The format is functional. In outline:
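Single-dose viability screen. MV4;11 or OCI-AML2 cells at 2000 cells/well were exposed to 1 μM compound for 24 h. Viability was read by CellTiter-Glo luminescence and expressed as percent inhibition. Values are means of three biological replicates.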

Data set [14] addresses T1, Xaa-Pro dipeptidase (Homo sapiens) (UniProt P12955).
T1 sequence (whole entry): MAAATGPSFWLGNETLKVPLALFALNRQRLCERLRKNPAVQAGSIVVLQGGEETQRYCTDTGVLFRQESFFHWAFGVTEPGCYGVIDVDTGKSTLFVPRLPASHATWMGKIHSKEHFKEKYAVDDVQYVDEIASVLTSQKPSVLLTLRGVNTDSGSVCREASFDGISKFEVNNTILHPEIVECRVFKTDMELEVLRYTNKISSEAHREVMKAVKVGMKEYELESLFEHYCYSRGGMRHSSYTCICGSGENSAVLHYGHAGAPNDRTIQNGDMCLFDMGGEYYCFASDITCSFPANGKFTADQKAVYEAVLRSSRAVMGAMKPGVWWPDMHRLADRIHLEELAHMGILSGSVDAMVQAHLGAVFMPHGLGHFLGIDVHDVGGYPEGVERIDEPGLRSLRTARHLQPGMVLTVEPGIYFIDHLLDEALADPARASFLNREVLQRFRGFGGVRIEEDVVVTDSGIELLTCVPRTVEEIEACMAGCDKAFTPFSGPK
In words: Inhibition of recombinant human PEPD using Ala-Pro as substrate assessed as alanine release by measuring increase in fluorescense signal at 1 uM by fluorescence based analysis relative to control. The method, boiled down:
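Recombinant human PEPD at 50 nM was incubated with Ala-Pro at 40 μM final and compound. Released alanine was detected by coupled alanine transaminase/pyruvate oxidase conversion to H2O2 and resorufin fluorescence (Ex/Em 535/587 nm) at 25 °C.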

The test system of data set [15] is THP-1. In words: Induction of pyroptosis in PEPD knockout human THP-1 cells assessed as GSDMD clevage at 20 uM incubated for 24 hrs by immunoblot analysis. The format is functional, cell-based. In outline: as §1
In data set [16] the test system is THP-1. Kind of data set: Induction of pyroptosis in XPNPEP1 knockout human THP-1 cells assessed as GSDMD clevage at 20 uM incubated for 24 hrs by immunoblot analysis. The format is functional, cell-based. The method, boiled down:
as §1

The subject of data set [17] is THP-1. In words: Induction of pyroptosis in PEPD/XPNPEP1 knockout human THP-1 cells assessed as GSDMD clevage at 20 uM incubated for 24 hrs by immunoblot analysis. The format is functional, cell-based. The method, boiled down: as §1
Data set [18] is described as follows: Drug metabolism of the compound in human MV4-11 cells assessed as de-esterified metabolite formation by LC-MS analysis. The format is ADME, cell-based.

Regarding `COC(=O)[C@@H]1CCCN1C(=O)[C@@H](O)[C@H](N)CC(C)C`, the result in data set [1], in [4], in data set [7], in data set [8], in data set [11] and in data set [12] was inactive. In addition, the outcome in data set [17] was inactive. Further, the result in [2], in data set [3], in data set [5], in [6], in [9] and in data set [10] was Active. The result in data set [15] and in data set [16] was Active. Besides, the Activity in data set [13] is given as 42%. For the same molecule, the inhibition – broadly, the drop in the measured response relative to a control, in per cent – in data set [14] amounted to 48%.
In the case of `COC(=O)[C@H](CC(C)C)NC(=O)[C@@H]1CCCN1C(=O)[C@@H](O)[C@H](N)CC(C)C`, the result in data set [1], in data set [4], in data set [7], in [8], in data set [11] and in [12] was inactive. Further, the result in data set [17] was inactive. The outcome in data set [2], in data set [3], in data set [5], in data set [6], in data set [9] and in data set [10] was Active. For the same molecule, the result in data set [15] and in data set [16] was Active. The Activity in [13] was 37%. Besides, in data set [14], the inhibition was 60%. For the same molecule, the Drug metabolism entry in data set [18] was “Metabolite_Detected”.
